Experimental findings from article PMC9727339 (Asian Pacific Journal of Cancer Prevention : APJCP, 2022) are described below.

Several values for one entry are separate records, joined by “and”; a condition that tells them apart may be missing. Equal values may be shown once. Read-outs that look alike come from different tables or passages of the source.

Series [1] is described as follows: DPPH radical scavenging, 96-well colorimetric assay. The series is classed as biochemical. Conditions: read-out: DPPH radical scavenging IC50 value; 30 minutes incubations; mean ± SD, n = 3.
Series [2] relates to Nitric oxide synthase / NO in LPS prompted RAW264.7 macrophages. Format: cell-based. Conditions: mean ± SD, n = 3.
Series [3] deals with breast carcinoma T47D cell line. The series is described as follows: Antiproliferation, sulforhodamine B colorimetric bioassay, T47D. The series is classed as cell-based. Conditions: read-out: Cytotoxicity (as of %Control) IC50, T47D, 72 h incubations, SRB, mean ± SD, n = 3-4.
Series [4] relates to breast carcinoma MCF7 cell line. Nature of the series: Antiproliferation, sulforhodamine B colorimetric bioassay, MCF7. The series is classed as cell-based. Conditions: read-out: Cytotoxicity (as of %Control) IC50, MCF7, 72 h incubations, SRB, mean ± SD, n = 3-4.
Series [5] concerns skin melanoma A375.s2 cell line. Nature of the series: Antiproliferation, sulforhodamine B colorimetric bioassay, A375.s2. The series is classed as cell-based. Conditions: read-out: Cytotoxicity (as of %Control) IC50, A375.s2; 72 h incubations, SRB; mean ± SD, n = 3-4.
Series [6] deals with normal periodontal ligament fibroblasts (PDL). The series is described as follows: Cytotoxicity in normal periodontal ligament fibroblasts. The series is classed as cell-based. The method in brief:
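Normal periodontal ligament fibroblasts exposed to test compound for 72 h. […] Selectivity index is the compound's IC50 on PDL divided by its IC50 on a given cancer cell line.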

In the case of `O=C1O[C@H]([C@@H](O)CO)C(O)=C1O` [Ascorbic acid, ascorbic acid], in series [1], the IC50 stood at 3.37 µM.
Regarding `COc1ccc2c(c1)c(CC(=O)O)c(C)n2C(=O)c1ccc(Cl)cc1` [Indomethacin, indomethacin], the IC50 in series [2] (Mus musculus, RAW264.7, 24 h, read-out: NOS- IC50 value (NO scavenging/antiinflammation), LPS prompted RAW264.7, 24h incubations, Griess assay) is 55.1 µM and 26.9 µg/mL; in series [2] (read-out: NOS- IC50 value (NO scavenging/antiinflammation), LPS prompted RAW264.7, 24h incubations, Griess assay), 55.1 ± 2.25 µM.
In the case of `N.N.[Cl][Pt][Cl]` [Cisplatin, cisplatin], the IC50 in series [3] is 45.1 ± 7.84 µM; in series [3] (listed as cisplatin), 45.2 µM and 45 µM; in series [4] it was 92.6 ± 12.5 µM; in series [4] (listed as cisplatin), 92.6 µM; in series [5], 0.7 ± 0.1 µM; in series [6] (read-out: IC50 PDL Fibro, 72h incubations, mean ± SD, n = 3), 0.71 ± 0.13 µM. For the same compound, the “IC50 PDL Fibro” value in series [6] (72h incubations, mean ± SD, n = 3) was “(0.21 ± 0.04) µg/mL”.
